Sampled rows, rich in hits. Any-hit rate of the full collection: about 2.8%.
ASAP1 GAP inh: inhibitors of human ASAP1 ArfGAP activity; ASAP1-stimulated ARF1 GTP hydrolysis, GDP FP detection; inhibition, % at 16.5 µM; 0.19% of 360,000 active; AID 624377; in the data active = inhibition above about 25%;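 note: 0% = vehicle with enzyme and substrate and 100% = no enzyme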
pPAFAH inh: pPAFAH (human) enzyme inhibition; Q13093; recombinant pPAFAH, FP-rhodamine probe fluorescence polarization; inhibition, % at 3.39 µM; 1.5% of 330,000 active; AID 463082;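 active = inhibition above the mean inhibition across the screen plus 3 SD, cut at about 25% in these data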;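 note: inhibitors block binding of the rhodamine activity-based probe so polarization drops; 0% = enzyme with DMSO and 100% = wells lacking pPAFAH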
PAFAH2 inh: inhibitors of human PAFAH2 | recombinant PAFAH2, FP-rhodamine activity probe, fluorescence polarization | inhibition, % at 3.39 µM | AID 492956 | Q99487 | 0.99% of 340,000 active;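 active = inhibition above the mean over all tested compounds plus 3 SD, cut at about 30% in these data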;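 note: inhibitors block probe labeling of enzyme so polarization drops; 0% = enzyme with DMSO and 100% = wells lacking PAFAH2 protein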
ARFGAP1 inh: inhibitors of rat ARFGAP1. Q62848. Arfgap1-stimulated ARF1 GTP hydrolysis, GDP FP detection. inhibition, % at 16.5 µM. 0.26% of 360,000 active. AID 651572;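 active = inhibition above a per-plate limit, mean inhibition of low control wells plus 3 SD, cut at about 25% in these data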;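 note: 0% = DMSO wells with enzyme and 100% = wells lacking Arfgap1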
Target sequence (Q62848 1-136 limits assumed): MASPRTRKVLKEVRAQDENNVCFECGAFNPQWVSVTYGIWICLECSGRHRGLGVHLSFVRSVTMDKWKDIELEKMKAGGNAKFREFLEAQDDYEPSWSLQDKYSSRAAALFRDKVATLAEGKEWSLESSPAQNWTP
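System: truncated rat Arfgap1 GAP domain / Medium: HEPES-based buffer, pH 7.5 / Also added: N-terminally truncated human ARF1-GTP substrate / Incubation: enzyme reaction 120 min at 25 °C after 20 min preincubation / Measured by: FP of antibody-bound GDP Alexa 633 tracer, ex 620/em 688 nm / Replicates: singlicate, each compound tested once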
PAFAH1B2 inh: inhibitors of human PAFAH1B2. inhibition, % at 3.39 µM. 1.2% of 340,000 active. recombinant PAFAH1B2, FP-rhodamine activity probe, fluorescence polarization;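 active = inhibition above the mean of all tested compounds plus 3 SD, cut at about 24% in these data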;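 note: 0% = enzyme with DMSO and 100% = wells lacking PAFAH1B2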
Target sequence (P68402 whole entry, looked up): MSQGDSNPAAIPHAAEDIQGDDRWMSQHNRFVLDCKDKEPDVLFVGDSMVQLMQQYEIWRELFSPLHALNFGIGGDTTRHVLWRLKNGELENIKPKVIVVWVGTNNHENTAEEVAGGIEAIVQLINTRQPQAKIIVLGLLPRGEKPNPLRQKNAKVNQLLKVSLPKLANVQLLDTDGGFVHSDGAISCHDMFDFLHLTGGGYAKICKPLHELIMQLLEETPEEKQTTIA
PAFAH1B3 FP inh: blocks human PAF acetylhydrolase 1B catalytic subunit 3; Q15102; recombinant PAFAH1B3, FP-rhodamine probe, fluorescence polarization; inhibition, % at 3.39 µM; 0.28% of 340,000 active; AID 492972;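 active = inhibition above the screen-wide average of all tested compounds plus 3 SD, cut at about 25% in these data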;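 note: 0% = enzyme with DMSO only and 100% = wells lacking PAFAH1B3 protein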
Target sequence (Q15102 whole entry, looked up): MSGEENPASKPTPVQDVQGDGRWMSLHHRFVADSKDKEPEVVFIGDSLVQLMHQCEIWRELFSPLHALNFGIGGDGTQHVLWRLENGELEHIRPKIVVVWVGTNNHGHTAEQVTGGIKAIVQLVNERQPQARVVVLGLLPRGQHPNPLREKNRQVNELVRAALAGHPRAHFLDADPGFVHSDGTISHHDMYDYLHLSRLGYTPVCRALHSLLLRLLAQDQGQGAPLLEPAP
ARFGAP1 confirm: rat ARFGAP1 inhibition, confirmed. inhibition, % at 16.5 µM. AID 651608. 30% of 890 active. ARFGAP1-stimulated ARF1 GTP hydrolysis, GDP tracer FP. shares compounds with ARFGAP1 inh;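 active = average inhibition over triplicates above the hit cutoff set in the earlier primary screen, cut at about 25% in these data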;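 note: 0% = Arfgap1 plus ARF1-GTP with DMSO and 100% = wells lacking Arfgap1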
* hit, by the source's call.

Screening CC(C)=CCC1=C(OCC(=O)O)C(=O)c2ccccc2C1=O returned ASAP1 GAP inh 18.2, pPAFAH inh 11.8, PAFAH2 inh 34.8*, ARFGAP1 inh 25.2*, PAFAH1B2 inh 17.2, PAFAH1B3 FP inh 56.7* and ARFGAP1 confirm -4.7.
`O=C(NCc1ccco1)C12CN(Cc3ccccc3)CC1C(c1ccc([N+](=O)[O-])cc1)=NO2` (centres undefined) gave ASAP1 GAP inh 5.8, pPAFAH inh 8.4, PAFAH2 inh 1.9, ARFGAP1 inh 15.2, PAFAH1B2 inh 6.7 and PAFAH1B3 FP inh 4.5.
CCOc1ccc(-n2c(SCc3ccc([N+](=O)[O-])cc3)nnc2-c2ccccc2)cc1 was read as ASAP1 GAP inh 6.0, pPAFAH inh 3.4, PAFAH2 inh 3.9, ARFGAP1 inh 33.4*, PAFAH1B2 inh 5.8, PAFAH1B3 FP inh 4.6 and ARFGAP1 confirm -2.1.
COc1ccc(CNC(=O)CCS(=O)(=O)c2ccc3c(c2)NC(=O)CS3)cc1 was read as ASAP1 GAP inh 1.1, pPAFAH inh 7.4, PAFAH2 inh 3.2, ARFGAP1 inh 25.1*, PAFAH1B2 inh 0.5, PAFAH1B3 FP inh 3.1 and ARFGAP1 confirm -3.2.
CCc1cccc(C)c1NC(=O)CSc1nnc(CCCOc2ccc(Cl)cc2Cl)n1C was read as ASAP1 GAP inh 10.3, pPAFAH inh 14.2, PAFAH2 inh 2.3, ARFGAP1 inh 24.8*, PAFAH1B2 inh 5.1, PAFAH1B3 FP inh -1.1 and ARFGAP1 confirm 8.3.
Screening CCCn1nc(C(=O)Nc2cccc(C(=O)OC)c2)c2ccccc2c1=O returned ASAP1 GAP inh -4.6, pPAFAH inh -1.7, PAFAH2 inh -0.2, ARFGAP1 inh 0.3, PAFAH1B2 inh 4.3 and PAFAH1B3 FP inh 1.2.
Cc1ccc(-c2cc(-c3ccccc3[N+](=O)[O-])[nH]n2)c(O)c1 was read as ASAP1 GAP inh 11.9, pPAFAH inh -15.2, PAFAH2 inh -2.0, ARFGAP1 inh 40.6*, PAFAH1B2 inh 2.3, PAFAH1B3 FP inh 7.1 and ARFGAP1 confirm 6.9.
C[C@H]1CN([C@@H](C)CO)C(=O)c2cc(NC(=O)Cc3ccccc3)ccc2O[C@H]1CN(C)Cc1ccccc1 was read as ASAP1 GAP inh -1.9, pPAFAH inh 4.3, PAFAH2 inh 12.1, ARFGAP1 inh -3.2, PAFAH1B2 inh 2.2 and PAFAH1B3 FP inh 4.0.
For O=C(NCc1ccncc1)[C@@H]1CCCN1C(=O)[C@H]1CCCN1 the results were ASAP1 GAP inh -12.9 and ARFGAP1 inh 5.4.
`COc1ccc(NS(=O)(=O)c2cccc(C(=O)N3CCOCC3)c2)cc1` gave ASAP1 GAP inh 9.4 and ARFGAP1 inh 0.4.
For Cc1ccc(NC(=O)C(C)N=C2NS(=O)(=O)c3ccccc32)cc1F (centres undefined) the results were ASAP1 GAP inh 20.1, pPAFAH inh -0.9, PAFAH2 inh -8.7, ARFGAP1 inh 37.6*, PAFAH1B2 inh 1.7, PAFAH1B3 FP inh 13.2 and ARFGAP1 confirm 4.4.
For Cc1noc(C)c1COC(=O)COc1ccc(C#N)cc1 the results were ASAP1 GAP inh -16.3, pPAFAH inh -4.4, PAFAH2 inh -0.7, ARFGAP1 inh 6.3, PAFAH1B2 inh -2.7 and PAFAH1B3 FP inh 3.5.
CN(CCC#N)C(=O)COC(=O)C1c2ccccc2Oc2ccccc21 was read as ASAP1 GAP inh 2.0, pPAFAH inh 2.5, PAFAH2 inh -9.6, ARFGAP1 inh -2.1, PAFAH1B2 inh 3.6 and PAFAH1B3 FP inh -4.0.
O=C(Nc1ccncc1)c1cn(-c2ccccc2)nc1-c1cccs1 was read as ASAP1 GAP inh 12.0, pPAFAH inh -14.1, PAFAH2 inh -25.5, ARFGAP1 inh 26.5*, PAFAH1B2 inh -13.9, PAFAH1B3 FP inh 4.0 and ARFGAP1 confirm 13.4.
`CCOC(=O)C1CCN(C(=O)c2ccc(OC)cc2OC)CC1` gave ASAP1 GAP inh 9.3, pPAFAH inh 3.1, PAFAH2 inh -6.1, ARFGAP1 inh 29.3*, PAFAH1B2 inh -1.8, PAFAH1B3 FP inh 2.1 and ARFGAP1 confirm 1.9.
Screening Cc1ccc2nc(Nc3nc(CSc4nc5ccccc5s4)cc(=O)[nH]3)nc(C)c2c1 returned ASAP1 GAP inh -2.0, pPAFAH inh 2.8, PAFAH2 inh -5.0, ARFGAP1 inh 24.8*, PAFAH1B2 inh -4.8, PAFAH1B3 FP inh -0.4 and ARFGAP1 confirm -3.8.
Screening CC(=O)Nc1ccc(SC(Sc2ccc(NC(C)=O)cc2)c2ccccc2)cc1 returned ASAP1 GAP inh 15.6, PAFAH2 inh -0.6, ARFGAP1 inh 30.4*, PAFAH1B2 inh -1.6, PAFAH1B3 FP inh -6.3 and ARFGAP1 confirm 19.2.
`CCCCn1c(N)c(N(CCOC)C(=O)c2c(C)noc2C)c(=O)[nH]c1=O` gave ASAP1 GAP inh 7.2, pPAFAH inh 1.4, PAFAH2 inh 4.0, ARFGAP1 inh 25.1*, PAFAH1B2 inh 6.1, PAFAH1B3 FP inh 14.1 and ARFGAP1 confirm -0.9.
For CCN1CCCC1CNC(=O)c1ccc2c(c1)NC(=O)/C(=C\c1ccc(OC)c(OC)c1)S2 (centres undefined) the results were ASAP1 GAP inh 23.8, pPAFAH inh 0.9, PAFAH2 inh -1.4, ARFGAP1 inh 38.9*, PAFAH1B2 inh -0.7, PAFAH1B3 FP inh 2.6 and ARFGAP1 confirm 82.7*.
COc1ccc(NC(=O)CN2CC(c3ccccc3)CC2=O)cc1OC (centres undefined) was read as ASAP1 GAP inh 5.5, pPAFAH inh -4.1, PAFAH2 inh 2.9, ARFGAP1 inh -5.2, PAFAH1B2 inh 6.8 and PAFAH1B3 FP inh 5.7.
`COc1ccc(C2C(O)C(c3c[nH]c4ccccc34)=NN2C(=O)CCl)cc1` (centres undefined) gave ASAP1 GAP inh 15.6, pPAFAH inh 6.7, PAFAH2 inh 14.2, ARFGAP1 inh 26.5*, PAFAH1B2 inh 1.5, PAFAH1B3 FP inh 4.4 and ARFGAP1 confirm 9.1.
Screening Cc1nc2ccc(C(=O)N3c4ccccc4N=C(c4ccc(C(F)(F)F)cc4)C3C(=O)NC(C)(C)C)cc2[nH]1 (centres undefined) returned ASAP1 GAP inh 8.6, ARFGAP1 inh 25.7* and ARFGAP1 confirm -0.8.
Screening COc1cccc(CN2CC(C(=O)NCCOc3ccccc3)CCC2=O)c1 (centres undefined) returned ASAP1 GAP inh -5.6, pPAFAH inh 2.7, PAFAH2 inh 1.8, ARFGAP1 inh 2.6, PAFAH1B2 inh 5.8 and PAFAH1B3 FP inh 8.6.
For CC1C(=O)N2CCCc3cc(NC(=O)C(=O)NCc4cccnc4)cc1c32 (centres undefined) the results were ASAP1 GAP inh -6.0, pPAFAH inh -0.3, PAFAH2 inh -5.2, ARFGAP1 inh 26.9*, PAFAH1B2 inh -0.7, PAFAH1B3 FP inh 5.7 and ARFGAP1 confirm -3.1.
CN(C(=O)COC(=O)c1ccc2c(c1)OCO2)C1CCS(=O)(=O)C1 (centres undefined) was read as ASAP1 GAP inh -8.2, pPAFAH inh 3.6, PAFAH2 inh 4.6, ARFGAP1 inh -2.6, PAFAH1B2 inh -5.2 and PAFAH1B3 FP inh 4.5.
CSc1nccc(Nc2ccccc2)c1C#N was read as ASAP1 GAP inh -4.6, pPAFAH inh 3.0, PAFAH2 inh 4.0, ARFGAP1 inh 0.0, PAFAH1B2 inh -3.0 and PAFAH1B3 FP inh 2.4.

Bioassay records as filed in PubChem BioAssay.
